For test [1], the target named is T1, NUAK family SNF1-like kinase 2 (Homo sapiens) (UniProt Q9H093).
T1 sequence (whole entry): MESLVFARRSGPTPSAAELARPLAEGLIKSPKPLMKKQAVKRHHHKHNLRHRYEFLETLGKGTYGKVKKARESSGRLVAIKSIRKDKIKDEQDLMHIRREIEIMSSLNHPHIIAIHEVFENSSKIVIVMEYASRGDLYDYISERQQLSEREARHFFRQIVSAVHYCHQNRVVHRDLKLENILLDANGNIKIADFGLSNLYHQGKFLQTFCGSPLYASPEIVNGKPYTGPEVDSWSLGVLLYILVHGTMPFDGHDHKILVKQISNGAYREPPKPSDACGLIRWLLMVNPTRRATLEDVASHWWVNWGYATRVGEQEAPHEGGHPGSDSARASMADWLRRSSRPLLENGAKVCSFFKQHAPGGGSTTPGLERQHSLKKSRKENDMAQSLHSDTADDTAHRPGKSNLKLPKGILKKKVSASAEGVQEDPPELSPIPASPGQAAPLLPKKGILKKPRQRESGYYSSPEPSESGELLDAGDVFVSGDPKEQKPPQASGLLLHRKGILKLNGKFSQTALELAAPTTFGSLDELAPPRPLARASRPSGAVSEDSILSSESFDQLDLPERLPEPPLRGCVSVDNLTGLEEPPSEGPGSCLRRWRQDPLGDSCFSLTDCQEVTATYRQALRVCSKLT
In words: Residual activity of SNARK at 0.1 uM by microplate scintillation counting.

Test [2] deals with Serine/threonine-protein kinase PAK 2 (Homo sapiens) (UniProt Q13177). In words: Residual activity of PAK2 at 0.1 uM by microplate scintillation counting.
For test [3], the target named is T2, Mitogen-activated protein kinase 12 (Homo sapiens) (UniProt P53778).
T2 sequence (whole entry): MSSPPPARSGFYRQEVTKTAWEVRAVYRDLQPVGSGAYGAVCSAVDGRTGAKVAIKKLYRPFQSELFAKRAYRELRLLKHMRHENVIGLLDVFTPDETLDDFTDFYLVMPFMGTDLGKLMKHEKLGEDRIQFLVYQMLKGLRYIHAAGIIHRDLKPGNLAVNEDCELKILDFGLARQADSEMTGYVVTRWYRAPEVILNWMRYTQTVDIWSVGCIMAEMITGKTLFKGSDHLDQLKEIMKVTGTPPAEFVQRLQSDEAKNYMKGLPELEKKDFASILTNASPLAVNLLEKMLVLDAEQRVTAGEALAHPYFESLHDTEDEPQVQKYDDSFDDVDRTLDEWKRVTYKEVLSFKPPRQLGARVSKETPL
In words: Residual activity of p38-gamma at 10 uM by microplate scintillation counting.

In test [4] the target is Vascular endothelial growth factor receptor 3 (Homo sapiens, UniProt P35916). In words: Inhibition of VEGFR3 by microplate scintillation counting. The essentials:
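Radiometric FlashPlate assay using recombinant kinase (10–200 ng/well) with poly(Glu,Tyr)4:1 substrate. Buffer: 60 mM HEPES-NaOH pH 7.5, 3 mM MgCl2, 3 mM MnCl2, 3 µM orthovanadate, 1.2 mM DTT, PEG 20000, 1 µM [γ-33P]-ATP. Run 80 min at 30 °C, stopped with H3PO4, and 33P incorporation counted.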

For test [5], the target named is Serine/threonine-protein kinase PLK1 (Homo sapiens) (UniProt P53350). In words: Residual activity of PLK1 at 0.1 uM by microplate scintillation counting.
Test [6] addresses Platelet-derived growth factor receptor beta (Homo sapiens, UniProt P09619). In words: Residual activity of PDGFRbeta at 1 uM by microplate scintillation counting.
For test [7], the system named is Serine/threonine-protein kinase B-raf (Homo sapiens), P15056 [V600E]. In words: Residual activity of B-RAF V600E mutant at 1 uM by microplate scintillation counting.
For test [8], the target named is T3, Tyrosine-protein kinase Mer (Homo sapiens) (UniProt Q12866).
T3 sequence (whole entry): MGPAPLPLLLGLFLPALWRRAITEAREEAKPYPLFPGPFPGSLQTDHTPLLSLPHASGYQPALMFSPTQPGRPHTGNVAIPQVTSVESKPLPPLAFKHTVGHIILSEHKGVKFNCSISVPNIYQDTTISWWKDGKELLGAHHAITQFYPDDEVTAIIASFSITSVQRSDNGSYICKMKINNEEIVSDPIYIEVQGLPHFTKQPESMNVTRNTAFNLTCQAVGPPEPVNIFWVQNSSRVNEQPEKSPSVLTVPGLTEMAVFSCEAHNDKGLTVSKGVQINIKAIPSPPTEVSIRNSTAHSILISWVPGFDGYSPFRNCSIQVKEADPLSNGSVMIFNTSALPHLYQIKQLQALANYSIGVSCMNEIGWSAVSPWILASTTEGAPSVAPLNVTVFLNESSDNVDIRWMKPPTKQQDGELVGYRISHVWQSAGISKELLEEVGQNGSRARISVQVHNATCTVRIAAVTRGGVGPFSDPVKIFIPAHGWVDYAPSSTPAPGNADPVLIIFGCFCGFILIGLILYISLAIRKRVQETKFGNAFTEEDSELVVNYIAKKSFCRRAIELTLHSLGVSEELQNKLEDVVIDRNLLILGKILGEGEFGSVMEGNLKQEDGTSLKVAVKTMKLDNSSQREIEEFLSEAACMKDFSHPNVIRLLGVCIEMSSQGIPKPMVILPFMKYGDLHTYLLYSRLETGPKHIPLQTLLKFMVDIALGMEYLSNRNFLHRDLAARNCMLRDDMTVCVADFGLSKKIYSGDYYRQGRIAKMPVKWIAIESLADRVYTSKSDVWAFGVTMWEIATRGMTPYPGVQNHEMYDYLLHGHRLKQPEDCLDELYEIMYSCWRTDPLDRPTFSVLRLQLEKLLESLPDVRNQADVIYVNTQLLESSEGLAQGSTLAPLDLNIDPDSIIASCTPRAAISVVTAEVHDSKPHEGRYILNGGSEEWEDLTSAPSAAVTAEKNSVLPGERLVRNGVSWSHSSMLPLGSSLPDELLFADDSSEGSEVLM
In words: Residual activity of MERTK at 1 uM by microplate scintillation counting.

The target in test [9] is MAP kinase-activated protein kinase 3 (Homo sapiens) (UniProt Q16644). In words: Residual activity of MAPKAPK3 at 1 uM by microplate scintillation counting.
In test [10] the target is Protein kinase C theta type (Homo sapiens) (UniProt Q04759). In words: Residual activity of PKCtheta at 1 uM by microplate scintillation counting.
Test [11] concerns the target Serine/threonine-protein kinase N2 (Homo sapiens) (UniProt Q16513). In words: Residual activity of PRK2 at 0.1 uM by microplate scintillation counting.
Test [12] concerns the target Protein-tyrosine kinase 6 (Homo sapiens) (UniProt Q13882). In words: Residual activity of BRK at 1 uM by microplate scintillation counting.
Test [13] has as its target Casein kinase I isoform epsilon (Homo sapiens) (UniProt P49674). In words: Residual activity of CK1epsilon at 0.1 uM by microplate scintillation counting.
For test [14], the target named is Serine/threonine-protein kinase PLK2 (Homo sapiens) (UniProt Q9NYY3). In words: Residual activity of SNK at 10 uM by microplate scintillation counting.

Structures are written as SMILES.

The results in this text go back to ChEMBL document CHEMBL1152560, “Substituted 2-arylbenzothiazoles as kinase inhibitors: hit-to-lead optimization” (Bioorg Med Chem, 2009).

Broadly, the IC50 is the point on the concentration scale where inhibition reaches its midpoint.

Serine/threonine-protein kinase PAK 2 (Homo sapiens), sequence (Q13177 whole entry): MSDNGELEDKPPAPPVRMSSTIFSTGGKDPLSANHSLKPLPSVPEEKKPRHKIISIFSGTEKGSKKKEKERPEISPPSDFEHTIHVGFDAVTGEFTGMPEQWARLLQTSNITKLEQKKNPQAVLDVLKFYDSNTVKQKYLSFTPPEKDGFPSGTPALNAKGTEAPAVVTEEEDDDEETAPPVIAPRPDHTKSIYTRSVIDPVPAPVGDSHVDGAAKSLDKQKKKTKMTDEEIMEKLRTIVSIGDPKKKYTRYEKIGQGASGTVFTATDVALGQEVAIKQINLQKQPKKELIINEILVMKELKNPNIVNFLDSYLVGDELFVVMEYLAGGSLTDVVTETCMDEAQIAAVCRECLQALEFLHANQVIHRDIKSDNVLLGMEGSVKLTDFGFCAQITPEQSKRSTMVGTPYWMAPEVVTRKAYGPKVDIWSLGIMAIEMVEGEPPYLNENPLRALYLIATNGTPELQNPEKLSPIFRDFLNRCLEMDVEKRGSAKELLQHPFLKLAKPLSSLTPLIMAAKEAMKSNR
Casein kinase I isoform epsilon (Homo sapiens), sequence (P49674 whole entry, looked up, canonical isoform): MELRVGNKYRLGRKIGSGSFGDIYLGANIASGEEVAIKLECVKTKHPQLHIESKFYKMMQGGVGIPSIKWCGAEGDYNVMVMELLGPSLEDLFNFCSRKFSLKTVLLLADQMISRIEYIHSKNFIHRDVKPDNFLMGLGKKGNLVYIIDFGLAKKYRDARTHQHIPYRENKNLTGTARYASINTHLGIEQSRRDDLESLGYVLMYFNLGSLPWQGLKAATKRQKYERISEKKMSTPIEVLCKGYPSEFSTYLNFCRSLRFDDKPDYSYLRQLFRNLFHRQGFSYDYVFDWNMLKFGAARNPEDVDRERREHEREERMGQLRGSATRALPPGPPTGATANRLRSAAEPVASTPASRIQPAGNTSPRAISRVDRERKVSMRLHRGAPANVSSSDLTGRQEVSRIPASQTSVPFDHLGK
Serine/threonine-protein kinase PLK2 (Homo sapiens), sequence (Q9NYY3 whole entry, looked up): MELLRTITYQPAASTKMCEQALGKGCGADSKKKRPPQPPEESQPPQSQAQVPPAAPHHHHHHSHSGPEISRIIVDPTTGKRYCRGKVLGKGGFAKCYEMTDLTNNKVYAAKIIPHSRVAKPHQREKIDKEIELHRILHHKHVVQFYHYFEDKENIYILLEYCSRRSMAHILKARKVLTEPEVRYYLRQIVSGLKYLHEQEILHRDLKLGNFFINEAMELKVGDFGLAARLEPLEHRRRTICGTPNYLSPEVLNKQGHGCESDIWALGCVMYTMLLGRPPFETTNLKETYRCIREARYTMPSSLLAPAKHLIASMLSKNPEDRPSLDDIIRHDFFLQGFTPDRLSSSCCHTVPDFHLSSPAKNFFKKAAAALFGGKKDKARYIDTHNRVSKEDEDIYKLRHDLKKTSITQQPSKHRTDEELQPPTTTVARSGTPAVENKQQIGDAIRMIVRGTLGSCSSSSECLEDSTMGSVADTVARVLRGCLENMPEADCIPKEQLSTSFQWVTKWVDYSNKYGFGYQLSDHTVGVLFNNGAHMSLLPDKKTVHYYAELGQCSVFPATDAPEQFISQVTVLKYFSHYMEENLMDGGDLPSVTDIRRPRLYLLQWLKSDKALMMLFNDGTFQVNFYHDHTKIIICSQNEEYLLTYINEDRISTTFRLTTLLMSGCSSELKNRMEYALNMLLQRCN
Serine/threonine-protein kinase B-raf (Homo sapiens), P15056 [V600E], sequence (P15056 whole entry V600E): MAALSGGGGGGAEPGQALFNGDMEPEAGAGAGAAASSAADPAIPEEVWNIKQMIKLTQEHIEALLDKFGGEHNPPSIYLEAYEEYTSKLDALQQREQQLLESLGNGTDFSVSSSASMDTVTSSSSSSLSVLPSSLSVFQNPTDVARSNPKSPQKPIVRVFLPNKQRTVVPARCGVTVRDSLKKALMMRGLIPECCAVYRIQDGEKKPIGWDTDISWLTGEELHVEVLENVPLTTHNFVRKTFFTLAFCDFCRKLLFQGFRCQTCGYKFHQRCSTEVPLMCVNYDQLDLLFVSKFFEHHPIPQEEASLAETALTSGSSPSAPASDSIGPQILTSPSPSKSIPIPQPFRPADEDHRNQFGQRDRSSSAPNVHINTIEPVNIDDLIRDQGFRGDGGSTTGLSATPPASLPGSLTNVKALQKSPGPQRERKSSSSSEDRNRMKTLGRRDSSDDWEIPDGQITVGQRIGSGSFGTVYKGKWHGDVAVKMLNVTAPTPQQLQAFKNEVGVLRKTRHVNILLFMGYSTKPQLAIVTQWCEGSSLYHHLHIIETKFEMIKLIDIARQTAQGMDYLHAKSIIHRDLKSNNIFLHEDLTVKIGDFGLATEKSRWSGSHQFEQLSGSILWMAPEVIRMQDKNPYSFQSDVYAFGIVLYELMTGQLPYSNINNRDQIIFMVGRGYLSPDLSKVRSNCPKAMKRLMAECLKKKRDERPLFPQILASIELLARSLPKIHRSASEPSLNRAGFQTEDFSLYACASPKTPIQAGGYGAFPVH
Vascular endothelial growth factor receptor 3, sequence (P35916 whole entry): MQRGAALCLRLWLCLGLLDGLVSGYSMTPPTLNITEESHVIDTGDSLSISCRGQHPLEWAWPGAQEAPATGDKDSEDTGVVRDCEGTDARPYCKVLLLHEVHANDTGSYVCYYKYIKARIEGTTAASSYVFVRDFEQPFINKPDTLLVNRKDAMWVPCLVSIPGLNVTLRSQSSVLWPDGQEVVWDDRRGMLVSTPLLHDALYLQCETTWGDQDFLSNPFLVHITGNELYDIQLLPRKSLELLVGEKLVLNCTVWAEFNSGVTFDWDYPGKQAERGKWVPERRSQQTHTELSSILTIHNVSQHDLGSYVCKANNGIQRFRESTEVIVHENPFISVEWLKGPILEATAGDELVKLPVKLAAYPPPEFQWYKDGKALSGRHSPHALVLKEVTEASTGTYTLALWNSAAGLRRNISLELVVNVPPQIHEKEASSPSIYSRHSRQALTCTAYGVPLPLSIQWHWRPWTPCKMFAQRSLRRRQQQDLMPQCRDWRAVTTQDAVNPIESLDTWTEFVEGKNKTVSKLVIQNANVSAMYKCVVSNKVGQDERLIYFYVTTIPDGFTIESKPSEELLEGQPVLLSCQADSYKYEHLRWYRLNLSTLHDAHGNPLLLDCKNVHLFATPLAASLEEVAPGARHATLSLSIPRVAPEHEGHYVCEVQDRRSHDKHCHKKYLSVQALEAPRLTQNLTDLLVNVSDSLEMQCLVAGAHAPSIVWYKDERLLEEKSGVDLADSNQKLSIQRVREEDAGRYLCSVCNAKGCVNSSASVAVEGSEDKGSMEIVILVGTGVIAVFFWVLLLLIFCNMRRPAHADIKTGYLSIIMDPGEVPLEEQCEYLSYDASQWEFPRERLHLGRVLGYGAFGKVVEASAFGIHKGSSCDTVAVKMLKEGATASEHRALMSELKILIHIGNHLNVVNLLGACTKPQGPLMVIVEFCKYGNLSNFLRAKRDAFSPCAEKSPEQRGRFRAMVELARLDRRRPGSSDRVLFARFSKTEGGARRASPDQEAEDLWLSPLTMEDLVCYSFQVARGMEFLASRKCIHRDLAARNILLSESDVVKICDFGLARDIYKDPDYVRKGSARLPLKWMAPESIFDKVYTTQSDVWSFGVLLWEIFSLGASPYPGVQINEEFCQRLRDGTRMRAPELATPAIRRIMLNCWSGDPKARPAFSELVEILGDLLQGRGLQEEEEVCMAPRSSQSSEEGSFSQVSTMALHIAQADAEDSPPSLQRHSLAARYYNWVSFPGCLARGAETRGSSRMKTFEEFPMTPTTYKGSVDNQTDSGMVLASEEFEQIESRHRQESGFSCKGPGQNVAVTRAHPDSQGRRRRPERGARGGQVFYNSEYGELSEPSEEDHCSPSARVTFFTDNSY
Protein kinase C theta type (Homo sapiens), sequence (Q04759 whole entry, looked up): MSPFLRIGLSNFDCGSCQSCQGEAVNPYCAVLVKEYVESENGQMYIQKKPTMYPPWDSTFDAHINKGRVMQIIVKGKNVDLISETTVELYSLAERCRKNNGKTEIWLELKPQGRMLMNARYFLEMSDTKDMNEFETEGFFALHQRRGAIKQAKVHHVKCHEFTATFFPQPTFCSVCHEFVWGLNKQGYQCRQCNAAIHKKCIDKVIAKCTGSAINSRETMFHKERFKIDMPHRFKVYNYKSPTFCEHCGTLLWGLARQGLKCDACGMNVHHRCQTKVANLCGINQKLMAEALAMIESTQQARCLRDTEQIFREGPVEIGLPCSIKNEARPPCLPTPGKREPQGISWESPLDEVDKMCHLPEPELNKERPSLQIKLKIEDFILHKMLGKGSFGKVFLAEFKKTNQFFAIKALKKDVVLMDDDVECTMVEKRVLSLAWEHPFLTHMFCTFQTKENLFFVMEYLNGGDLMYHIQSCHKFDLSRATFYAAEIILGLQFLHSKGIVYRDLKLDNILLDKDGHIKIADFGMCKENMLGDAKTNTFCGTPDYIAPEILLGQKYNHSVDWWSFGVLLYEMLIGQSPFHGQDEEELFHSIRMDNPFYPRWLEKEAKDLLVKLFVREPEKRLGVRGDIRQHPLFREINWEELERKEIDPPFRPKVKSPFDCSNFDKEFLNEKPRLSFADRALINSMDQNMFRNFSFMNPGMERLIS
MAP kinase-activated protein kinase 3 (Homo sapiens), sequence (Q16644 whole entry, looked up): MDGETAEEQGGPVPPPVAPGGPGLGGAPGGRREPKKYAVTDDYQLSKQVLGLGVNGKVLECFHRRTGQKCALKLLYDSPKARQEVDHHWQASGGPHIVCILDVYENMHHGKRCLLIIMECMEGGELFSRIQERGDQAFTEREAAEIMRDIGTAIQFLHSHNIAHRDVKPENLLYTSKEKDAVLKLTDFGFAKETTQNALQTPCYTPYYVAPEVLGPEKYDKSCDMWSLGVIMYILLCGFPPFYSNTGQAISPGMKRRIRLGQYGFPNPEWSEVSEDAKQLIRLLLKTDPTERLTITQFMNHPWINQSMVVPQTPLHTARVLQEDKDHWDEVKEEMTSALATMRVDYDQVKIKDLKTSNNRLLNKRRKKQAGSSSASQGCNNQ

For the molecule `COc1cc2c(Oc3ccc(-c4nc5ccccc5s4)cc3F)ncnc2cc1OCCCN1CCN(C)CC1`, the residual activity in test [1] was 88%; in [2], 97%; in test [3], 207%; in test [5] it was 98%; in test [6] it was 88%; in test [7] it was 79%. Also, the residual activity is 19% in [8]; 98% in test [9]; 100% in test [10]; 72% in [11]; 4% in [12]; 79% in test [13]. Also, the residual activity in test [14] was determined as 99%. This molecule came in with an IC50 in test [4] of 190 nM.

For the molecule `COc1cc2c(Oc3ccc(-c4nc5ccccc5s4)cc3)ncnc2cc1OCCCN1CCN(C)CC1`, the residual activity was found to be 96% in test [1]; 111% in [2]; 136% in test [3]; 94% in test [5]; 78% in test [6]; 86% in [7]. Further, the residual activity in test [8] came to 16%; in test [9], 85%; in [10], 113%; in [11], 65%; in test [12], 7%; in test [13] it was 80%. Besides, the residual activity in test [14] amounted to 108%. Further, it took 121 nM to reach half-maximal inhibition in test [4] (IC50).

In the case of `COc1cc2c(Oc3ccc(-c4nc5ccccc5s4)cc3)ncnc2cc1OCCCN1CCCC1`, the residual activity amounted to 84% in test [1]; 93% in test [2]; 292% in test [3]; 91% in [5]; 78% in [6]; 83% in test [7]. The residual activity is 11% in [8]; 94% in [9]; 111% in test [10]; 99% in test [11]; 8% in test [12]; 89% in test [13]. Moreover, the residual activity in test [14] was determined as 120%. This molecule registered an IC50 in test [4] of 140 nM.
